Test results as given in ChEMBL document CHEMBL1128719, “The synthesis, structure-activity, and structure-side effect relationships of a series of 8-alkoxy- and 5-amino-8-alkoxyquinolone antibacterial agents” (J Med Chem, 1995).
In brackets after ≈: the same amount, converted by molar mass.

Columns and labels:
[1] = test system: Peptoniphilus asaccharolyticus; test: In vitro antibacterial activity was tested for Pepto asac PA 3-1; format: functional
Outline: (§1)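 Microtitration (microdilution) MIC determination in μg/mL against a panel of Gram-positive, Gram-negative and anaerobic organisms. Values come from duplicate or triplicate experiments and are stated accurate to ±50%.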

Klebsiella pneumoniae = test: In vitro antibacterial activity was tested for Klebsiella pneumoniae MGH-2; format: functional; outline: as §1
Escherichia coli [2] = test: In vitro antibacterial activity was tested for Escherichia coli Vogel; format: functional; outline: as §1
Enterobacter cloacae = test: In vitro antibacterial activity was tested for Enterobacter cloacae HA2646; format: functional
Streptococcus pyogenes = test: In vitro antibacterial activity was tested for Streptococcus pyogenes C203; format: functional; outline: as §1
Bacteroides fragilis = test: In vitro antibacterial activity against Bacteroides fragilis BFA; format: functional; outline: as §1
Escherichia coli [3] = test: In vitro antibacterial activity was tested for Escherichia coli H560; format: functional; outline: as §1
Staphylococcus aureus [4] = test: In vitro antibacterial activity was tested for Staphylococcus aureus UC-76; format: functional; outline: as §1
Clostridioides difficile = test: In vitro antibacterial activity was tested for Clostridium diff CD1-1; format: functional
Staphylococcus aureus [5] = test: In vitro antibacterial activity was tested for Staphylococcus aureus H228; format: functional; outline: as §1
Streptococcus pneumoniae = test: In vitro antibacterial activity was tested for Streptococcus pneumoniae SV-1; format: functional; outline: as §1
Cutibacterium acnes = test: In vitro antibacterial activity was tested for Propion acnes PA5-1; format: functional; outline: as §1
Clostridium perfringens = test: In vitro antibacterial activity against Clostridium perfringens CP 3-1; format: functional
Providencia rettgeri = test: In vitro antibacterial activity was tested for Providencia rettgeri H1771; format: functional; outline: as §1
Pseudomonas aeruginosa = test: In vitro antibacterial activity was tested for Pseudomonas aeruginosa UI-18; format: functional; outline: as §1
Enterococcus faecalis = test: In vitro antibacterial activity was tested for Streptococcus faecalis MGH-2; format: functional; outline: as §1
V79 = test: Clonogenic cytotoxicity against Chinese hamster V-79 cells; format: functional, cell-based; details: Cricetulus griseus

COc1c(N2CCCC(N)C2)c(F)cc2c(=O)c(C(=O)O)cn(C3CC3)c12 (stereo unspecified)
MIC [1]: 0.8 µg/mL (≈ 2.13 µM) | MIC (Klebsiella pneumoniae): 0.2 µg/mL (≈ 0.533 µM) | MIC (Escherichia coli [2]): 0.1 µg/mL (≈ 0.266 µM) | MIC (Enterobacter cloacae): 0.1 µg/mL (≈ 0.266 µM) | MIC (Streptococcus pyogenes): 0.013 µg/mL (≈ 0.0346 µM) | MIC (Bacteroides fragilis): 0.4 µg/mL (≈ 1.07 µM) | MIC (Escherichia coli [3]): 0.05 µg/mL (≈ 0.133 µM) | MIC (Staphylococcus aureus [4]): 0.006 µg/mL (≈ 0.016 µM) | MIC (Clostridioides difficile): 0.8 µg/mL (≈ 2.13 µM) | MIC (Staphylococcus aureus [5]): 0.05 µg/mL (≈ 0.133 µM) | MIC (Streptococcus pneumoniae): 0.013 µg/mL (≈ 0.0346 µM) | MIC (Cutibacterium acnes): 0.2 µg/mL (≈ 0.533 µM) | MIC (Clostridium perfringens): 0.4 µg/mL (≈ 1.07 µM) | MIC (Providencia rettgeri): 0.4 µg/mL (≈ 1.07 µM) | MIC (Pseudomonas aeruginosa): 1.6 µg/mL (≈ 4.26 µM) | MIC (Enterococcus faecalis): 0.025 µg/mL (≈ 0.0666 µM)

CCOc1c(N2CCCC(N)C2)c(F)cc2c(=O)c(C(=O)O)cn(C3CC3)c12 (stereo unspecified)
MIC (Klebsiella pneumoniae): 0.4 µg/mL (≈ 1.03 µM) | MIC (Escherichia coli [2]): 0.2 µg/mL (≈ 0.514 µM) | MIC (Enterobacter cloacae): 0.4 µg/mL (≈ 1.03 µM) | MIC (Streptococcus pyogenes): 0.2 µg/mL (≈ 0.514 µM) | MIC (Escherichia coli [3]): 0.2 µg/mL (≈ 0.514 µM) | MIC (Staphylococcus aureus [4]): 0.025 µg/mL (≈ 0.0642 µM) | MIC (Staphylococcus aureus [5]): 0.1 µg/mL (≈ 0.257 µM) | MIC (Streptococcus pneumoniae): 0.2 µg/mL (≈ 0.514 µM) | IC50 (V79): 210 µg/mL (≈ 539 µM) | MIC (Providencia rettgeri): 0.8 µg/mL (≈ 2.05 µM) | MIC (Pseudomonas aeruginosa): 3.1 µg/mL (≈ 7.96 µM) | MIC (Enterococcus faecalis): 0.2 µg/mL (≈ 0.514 µM)

COc1c(N2CCC(C)(CN)C2)c(F)c(N)c2c(=O)c(C(=O)O)cn(C3CC3)c12 (stereo unspecified)
MIC [1]: 0.8 µg/mL (≈ 1.98 µM) | MIC (Klebsiella pneumoniae): 0.2 µg/mL (≈ 0.495 µM) | MIC (Escherichia coli [2]): 0.1 µg/mL (≈ 0.247 µM) | MIC (Enterobacter cloacae): 0.1 µg/mL (≈ 0.247 µM) | MIC (Streptococcus pyogenes): 0.025 µg/mL (≈ 0.0618 µM) | MIC (Bacteroides fragilis): 1.6 µg/mL (≈ 3.96 µM) | MIC (Escherichia coli [3]): 0.05 µg/mL (≈ 0.124 µM) | MIC (Staphylococcus aureus [4]): 0.006 µg/mL (≈ 0.0148 µM) | MIC (Clostridioides difficile): 1.6 µg/mL (≈ 3.96 µM) | MIC (Staphylococcus aureus [5]): 0.025 µg/mL (≈ 0.0618 µM) | MIC (Streptococcus pneumoniae): 0.013 µg/mL (≈ 0.0321 µM) | MIC (Cutibacterium acnes): 1.6 µg/mL (≈ 3.96 µM) | IC50 (V79): 140 µg/mL (≈ 346 µM) | MIC (Clostridium perfringens): 0.8 µg/mL (≈ 1.98 µM) | MIC (Providencia rettgeri): 0.8 µg/mL (≈ 1.98 µM) | MIC (Pseudomonas aeruginosa): 3.1 µg/mL (≈ 7.66 µM) | MIC (Enterococcus faecalis): 0.05 µg/mL (≈ 0.124 µM)

CCOc1c(N2CCNC(C)C2)c(F)cc2c(=O)c(C(=O)O)cn(C3CC3)c12 (stereo unspecified)
MIC [1]: 1.6 µg/mL (≈ 4.11 µM) | MIC (Klebsiella pneumoniae): 0.2 µg/mL (≈ 0.514 µM) | MIC (Escherichia coli [2]): 0.1 µg/mL (≈ 0.257 µM) | MIC (Enterobacter cloacae): 0.1 µg/mL (≈ 0.257 µM) | MIC (Streptococcus pyogenes): 0.2 µg/mL (≈ 0.514 µM) | MIC (Bacteroides fragilis): 3.1 µg/mL (≈ 7.96 µM) | MIC (Escherichia coli [3]): 0.05 µg/mL (≈ 0.128 µM) | MIC (Staphylococcus aureus [4]): 0.05 µg/mL (≈ 0.128 µM) | MIC (Clostridioides difficile): 6.3 µg/mL (≈ 16.2 µM) | MIC (Staphylococcus aureus [5]): 0.2 µg/mL (≈ 0.514 µM) | MIC (Streptococcus pneumoniae): 0.05 µg/mL (≈ 0.128 µM) | MIC (Cutibacterium acnes): 3.1 µg/mL (≈ 7.96 µM) | MIC (Clostridium perfringens): 0.8 µg/mL (≈ 2.05 µM) | MIC (Providencia rettgeri): 0.4 µg/mL (≈ 1.03 µM) | MIC (Pseudomonas aeruginosa): 3.1 µg/mL (≈ 7.96 µM) | MIC (Enterococcus faecalis): 0.2 µg/mL (≈ 0.514 µM)

CCOc1c(N2CCC(C)(CN)C2)c(F)c(N)c2c(=O)c(C(=O)O)cn(C3CC3)c12 (stereo unspecified)
MIC [1]: 0.8 µg/mL (≈ 1.91 µM) | MIC (Klebsiella pneumoniae): 0.8 µg/mL (≈ 1.91 µM) | MIC (Escherichia coli [2]): 0.2 µg/mL (≈ 0.478 µM) | MIC (Enterobacter cloacae): 0.4 µg/mL (≈ 0.956 µM) | MIC (Streptococcus pyogenes): 0.1 µg/mL (≈ 0.239 µM) | MIC (Bacteroides fragilis): 3.1 µg/mL (≈ 7.41 µM) | MIC (Escherichia coli [3]): 0.1 µg/mL (≈ 0.239 µM) | MIC (Staphylococcus aureus [4]): 0.025 µg/mL (≈ 0.0597 µM) | MIC (Clostridioides difficile): 6.3 µg/mL (≈ 15.1 µM) | MIC (Staphylococcus aureus [5]): 0.1 µg/mL (≈ 0.239 µM) | MIC (Streptococcus pneumoniae): 0.05 µg/mL (≈ 0.119 µM) | MIC (Cutibacterium acnes): 3.1 µg/mL (≈ 7.41 µM) | MIC (Clostridium perfringens): 0.4 µg/mL (≈ 0.956 µM) | MIC (Providencia rettgeri): 1.6 µg/mL (≈ 3.82 µM) | MIC (Pseudomonas aeruginosa): 3.1 µg/mL (≈ 7.41 µM) | MIC (Enterococcus faecalis): 0.1 µg/mL (≈ 0.239 µM)

COc1c(N2CCC(CN)C2)c(F)cc2c(=O)c(C(=O)O)cn(C3CC3)c12 (stereo unspecified)
MIC [1]: 0.2 µg/mL (≈ 0.533 µM) | MIC (Klebsiella pneumoniae): 0.1 µg/mL (≈ 0.266 µM) | MIC (Escherichia coli [2]): 0.05 µg/mL (≈ 0.133 µM) | MIC (Enterobacter cloacae): 0.05 µg/mL (≈ 0.133 µM) | MIC (Streptococcus pyogenes): 0.003 µg/mL (≈ 0.00799 µM) | MIC (Bacteroides fragilis): 0.2 µg/mL (≈ 0.533 µM) | MIC (Escherichia coli [3]): 0.025 µg/mL (≈ 0.0666 µM) | MIC (Staphylococcus aureus [4]): 0.003 µg/mL (≈ 0.00799 µM) | MIC (Clostridioides difficile): 0.2 µg/mL (≈ 0.533 µM) | MIC (Staphylococcus aureus [5]): 0.025 µg/mL (≈ 0.0666 µM) | MIC (Streptococcus pneumoniae): 0.003 µg/mL (≈ 0.00799 µM) | MIC (Cutibacterium acnes): 0.2 µg/mL (≈ 0.533 µM) | MIC (Clostridium perfringens): 0.1 µg/mL (≈ 0.266 µM) | MIC (Providencia rettgeri): 0.1 µg/mL (≈ 0.266 µM) | MIC (Pseudomonas aeruginosa): 0.8 µg/mL (≈ 2.13 µM) | MIC (Enterococcus faecalis): 0.013 µg/mL (≈ 0.0346 µM)

COc1c(N2CCN(C)CC2)c(F)cc2c(=O)c(C(=O)O)cn(C3CC3)c12
MIC [1]: 1.6 µg/mL (≈ 4.26 µM) | MIC (Klebsiella pneumoniae): 0.2 µg/mL (≈ 0.533 µM) | MIC (Escherichia coli [2]): 0.1 µg/mL (≈ 0.266 µM) | MIC (Enterobacter cloacae): 0.1 µg/mL (≈ 0.266 µM) | MIC (Streptococcus pyogenes): 0.1 µg/mL (≈ 0.266 µM) | MIC (Bacteroides fragilis): 0.2 µg/mL (≈ 0.533 µM) | MIC (Escherichia coli [3]): 0.1 µg/mL (≈ 0.266 µM) | MIC (Staphylococcus aureus [4]): 0.05 µg/mL (≈ 0.133 µM) | MIC (Clostridioides difficile): 0.8 µg/mL (≈ 2.13 µM) | MIC (Staphylococcus aureus [5]): 0.1 µg/mL (≈ 0.266 µM) | MIC (Streptococcus pneumoniae): 0.1 µg/mL (≈ 0.266 µM) | MIC (Cutibacterium acnes): 0.4 µg/mL (≈ 1.07 µM) | MIC (Clostridium perfringens): 0.2 µg/mL (≈ 0.533 µM) | MIC (Providencia rettgeri): 0.4 µg/mL (≈ 1.07 µM) | MIC (Pseudomonas aeruginosa): 0.8 µg/mL (≈ 2.13 µM) | MIC (Enterococcus faecalis): 0.2 µg/mL (≈ 0.533 µM)

CCNCC1CCN(c2c(F)cc3c(=O)c(C(=O)O)cn(C4CC4)c3c2OC)C1 (stereo unspecified)
MIC [1]: 0.2 µg/mL (≈ 0.496 µM) | MIC (Klebsiella pneumoniae): 0.2 µg/mL (≈ 0.496 µM) | MIC (Escherichia coli [2]): 0.1 µg/mL (≈ 0.248 µM) | MIC (Enterobacter cloacae): 0.1 µg/mL (≈ 0.248 µM) | MIC (Streptococcus pyogenes): 0.013 µg/mL (≈ 0.0322 µM) | MIC (Bacteroides fragilis): 0.4 µg/mL (≈ 0.991 µM) | MIC (Escherichia coli [3]): 0.05 µg/mL (≈ 0.124 µM) | MIC (Staphylococcus aureus [4]): 0.006 µg/mL (≈ 0.0149 µM) | MIC (Clostridioides difficile): 0.2 µg/mL (≈ 0.496 µM) | MIC (Staphylococcus aureus [5]): 0.025 µg/mL (≈ 0.062 µM) | MIC (Streptococcus pneumoniae): 0.013 µg/mL (≈ 0.0322 µM) | MIC (Cutibacterium acnes): 0.4 µg/mL (≈ 0.991 µM) | MIC (Clostridium perfringens): 0.05 µg/mL (≈ 0.124 µM) | MIC (Providencia rettgeri): 0.4 µg/mL (≈ 0.991 µM) | MIC (Pseudomonas aeruginosa): 1.6 µg/mL (≈ 3.97 µM) | MIC (Enterococcus faecalis): 0.025 µg/mL (≈ 0.062 µM)

CCOc1c(N2CCCC(N)C2)c(F)c(N)c2c(=O)c(C(=O)O)cn(C3CC3)c12 (stereo unspecified)
MIC [1]: 0.8 µg/mL (≈ 1.98 µM) | MIC (Klebsiella pneumoniae): 0.4 µg/mL (≈ 0.989 µM) | MIC (Escherichia coli [2]): 0.2 µg/mL (≈ 0.495 µM) | MIC (Enterobacter cloacae): 0.2 µg/mL (≈ 0.495 µM) | MIC (Streptococcus pyogenes): 0.05 µg/mL (≈ 0.124 µM) | MIC (Bacteroides fragilis): 3.1 µg/mL (≈ 7.66 µM) | MIC (Escherichia coli [3]): 0.1 µg/mL (≈ 0.247 µM) | MIC (Staphylococcus aureus [4]): 0.013 µg/mL (≈ 0.0321 µM) | MIC (Clostridioides difficile): 6.3 µg/mL (≈ 15.6 µM) | MIC (Staphylococcus aureus [5]): 0.05 µg/mL (≈ 0.124 µM) | MIC (Streptococcus pneumoniae): 0.025 µg/mL (≈ 0.0618 µM) | MIC (Cutibacterium acnes): 3.1 µg/mL (≈ 7.66 µM) | MIC (Clostridium perfringens): 0.4 µg/mL (≈ 0.989 µM) | MIC (Providencia rettgeri): 0.8 µg/mL (≈ 1.98 µM) | MIC (Pseudomonas aeruginosa): 3.1 µg/mL (≈ 7.66 µM) | MIC (Enterococcus faecalis): 0.1 µg/mL (≈ 0.247 µM)
